pEC50, pIC50: −log10 of the molar value. Active and inactive are the calls of the source. The calls are words filed in the database; no cut-off is given here.
Legend:
[1] = target: P2Y purinoceptor 1 (Meleagris gallopavo) (UniProt P49652); assay: Antagonist activity at P2Y1 receptor measured as capacity to inhibit phospholipase C stimulation elicited by 10 nM 2-MeSATP; type: functional
Method in brief: (§1)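 The PLC assay uses [3H]inositol-labelled turkey erythrocyte ghosts (~175 μg protein) in HEPES buffer, pH 7.0, with 1 μM GTPγS. Ghosts are incubated 5 min at 30 °C with 10 nM 2-MeSATP plus graded analogue concentrations. [3H]inositol phosphates are separated by anion exchange. IC50 is the concentration inhibiting 50% of the 2-MeSATP response. Maximal inhibition is 100 minus residual stimulation at the top concentration. Each curve was run at least 3 times in duplicate or triplicate.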

[2] = target: P2Y purinoceptor 1 (Meleagris gallopavo) (UniProt P49652); assay: Agonist activity at P2Y1 receptor measured as capacity to stimulate phospholipase C in turkey erythrocyte membranes; type: functional, cell membranes
Method in brief: (§2)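 Turkey erythrocytes labelled with 2-[3H]myo-inositol in inositol-free DMEM for 18–24 h at 37 °C, 5% CO2. Ghosts made by hypotonic lysis. Labelled ghosts (~175 μg protein) incubated 5 min at 30 °C with 1 μM GTPγS and test nucleotide at pH 7.0 (HEPES, KCl, CaCl2, MgSO4, EGTA). Total [3H]inositol phosphates measured by anion-exchange chromatography. EC50 from four-parameter logistic fit. Efficacy is relative to a maximal 2-MeSATP response in the same experiment.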

P2Y purinoceptor 1 [3] = target: T1, P2Y purinoceptor 1 (Meleagris gallopavo, UniProt P49652); assay: Antagonist activity at P2Y1 receptor measured as capacity to inhibit 50% of phospholipase C stimulation elicited by 10 nM 2-MeSATP; type: functional
Method in brief: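 Ghosts are incubated 5 min at 30 °C with 10 nM 2-MeSATP plus graded analogue concentrations. [3H]inositol phosphates are separated by anion exchange. Maximal inhibition is 100 minus residual stimulation at the top concentration. Each curve was run at least 3 times in duplicate or triplicate.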

[4] = target: P2Y purinoceptor 1 (Meleagris gallopavo) (UniProt P49652); assay: Agonist activity at P2Y1 receptor measured as capacity to stimulate phospholipase C in turkey erythrocyte membranes; No effect or small inhibition; type: functional, cell membranes; method in brief: as §2
[5] = target: P2Y purinoceptor 1 (Meleagris gallopavo) (UniProt P49652); assay: Antagonist activity at P2Y1 receptor measured as capacity to inhibit phospholipase C stimulation elicited by 10 nM 2-MeSATP; No effect or small inhibition; type: functional; method in brief: as §1
P2Y purinoceptor 1 [6] = target: T1, P2Y purinoceptor 1; assay: Agonist activity at P2Y1 receptor measured as capacity to stimulate 50% phospholipase C in turkey erythrocyte membranes; type: functional, cell membranes; method in brief: as §2
[7] = target: P2Y purinoceptor 1 (Meleagris gallopavo) (UniProt P49652); assay: Agonist activity at P2Y1 receptor measured as capacity to stimulate phospholipase C in turkey erythrocyte membranes; NE=No effect; type: functional, cell membranes; method in brief: as §2
[8] = target: P2Y purinoceptor 1 (Meleagris gallopavo) (UniProt P49652); assay: Antagonist activity at P2Y1 receptor measured as capacity to inhibit phospholipase C stimulation elicited by 10 nM 2-MeSATP; Small inhibition at 30-100 uM; type: functional; settings: filed as antagonist; method in brief: as §1
[9] = target: P2Y purinoceptor 1 (Meleagris gallopavo) (UniProt P49652); assay: Antagonist activity at P2Y1 receptor measured as capacity to inhibit phospholipase C stimulation elicited by 10 nM 2-MeSATP; NE=No effect; type: functional; method in brief: as §1

P2Y purinoceptor 1 (Meleagris gallopavo), sequence (P49652 whole entry): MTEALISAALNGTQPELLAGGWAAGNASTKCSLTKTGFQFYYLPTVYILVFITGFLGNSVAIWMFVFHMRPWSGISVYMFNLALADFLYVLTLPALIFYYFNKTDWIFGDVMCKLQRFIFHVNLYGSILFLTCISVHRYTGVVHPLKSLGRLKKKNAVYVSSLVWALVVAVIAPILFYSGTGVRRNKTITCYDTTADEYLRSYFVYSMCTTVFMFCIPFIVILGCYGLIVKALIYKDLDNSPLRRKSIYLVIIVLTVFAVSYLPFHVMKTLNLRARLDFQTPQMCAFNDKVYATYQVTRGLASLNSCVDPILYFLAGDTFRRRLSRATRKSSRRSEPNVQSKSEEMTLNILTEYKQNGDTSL
T1 sequence (P49652 whole entry): as above

Max inhibition [1]	Max increase [2]	pIC50 (P2Y purinoceptor 1 [3])	pEC50 (P2Y purinoceptor 1 [6])	Max increase [7]	SMILES	further results
73%	43%	–	–	–	Nc1ncnc2c1ncn2[C@@H]1O[C@H](COP(=O)(O)O)[C@H]2OP(=O)(O)O[C@H]21	–
90%	13%	6.49	–	–	CNc1ncnc2c1ncn2C1OC(COP(=O)(O)O)CC1OP(=O)(O)O (stereo not given)	–
77%	21%	5.38	5.89	–	Nc1ncnc2c1ncn2[C@@H]1O[C@H](COP(=O)(O)O)[C@@H](OP(=O)(O)O)[C@H]1O	–
81%	16%	4.96	5.08	–	Nc1ncnc2c1ncn2C1OC(COP(=O)(O)O)CC1OP(=O)(O)O (stereo not given)	–
–	–	4.90	4.39	–	Nc1ncnc2c1ncn2[C@@H]1O[C@H](COP(=O)(O)O)[C@H]2O[P@](=O)(O)O[C@H]21	–
–	–	–	–	inactive	NCCCCCCNc1ncnc2c1ncn2[C@@H]1O[C@H](COP(=O)(O)O)[C@@H](O)[C@H]1OP(=O)(O)O	Max inhibition [9]: inactive
70%	–	4.33	–	inactive	CN(C)c1ncnc2c1ncn2[C@H]1C[C@H](OP(=O)(O)O)[C@@H](COP(=O)(O)O)O1	–
78%	–	4.54	–	inactive	CSc1ncnc2c1ncn2[C@H]1C[C@H](OP(=O)(O)O)[C@@H](COP(=O)(O)O)O1	–
87%	12%	5.24	5.20	–	Nc1ncnc2c1ncn2[C@H]1C[C@H](OP(=O)(O)O)[C@@H](COP(=O)(O)O)O1	–
65%	35%	4.91	4.89	–	CO[C@@H]1[C@H](OP(=O)(O)O)[C@@H](COP(=O)(O)O)O[C@H]1n1cnc2c(N)ncnc21	–
75%	25%	5.07	5.86	–	Nc1ncnc2c1ncn2[C@@H]1O[C@H](COP(=O)(O)O)[C@@H](O)[C@H]1OP(=O)(O)O	–
50%	50%	< 4.00	< 4.00	–	Nc1ncnc2c1ncn2C1O[C@H](COP(=O)(O)OP(=O)(O)OC2O[C@H](CO)[C@@H](O)[C@H]2O)[C@@H](O)[C@H]1OP(=O)(O)O (stereo not given in full)	–
–	–	–	–	inactive	Nc1ncnc2c1ncn2C1OC(CCl)CC1OP(=O)(O)O (stereo not given)	Max inhibition [9]: inactive

The next lines start with the molecule.

SMILES	Max inhibition [1]	Max increase [2]	pIC50 (P2Y purinoceptor 1 [3])	pEC50 (P2Y purinoceptor 1 [6])	Max increase [7]	further results
O=P(O)(O)OC[C@H]1O[C@@H](n2cnc3c(Cl)ncnc32)C[C@@H]1OP(=O)(O)O	–	–	–	–	–	Max increase [4]: inactive; Max inhibition [5]: inactive
CSc1nc(N)c2ncn([C@H]3C[C@H](OP(=O)(O)O)[C@@H](COP(=O)(O)O)O3)c2n1	77%	22%	5.68	6.26	–	–
O=c1[nH]cnc2c1ncn2[C@H]1C[C@H](OP(=O)(O)O)[C@@H](COP(=O)(O)O)O1	–	–	–	–	inactive	Max inhibition [8]: Partial antagonist
Nc1nc(Cl)nc2c1ncn2[C@H]1C[C@H](OP(=O)(O)O)[C@@H](COP(=O)(O)O)O1	80%	19%	5.70	6.19	–	–
O=P(O)(O)OC[C@H]1O[C@@H](n2cnc3c2ncn2ccnc32)C[C@@H]1OP(=O)(O)O	–	–	–	–	inactive	Max inhibition [9]: inactive
C[n+]1cnc2c(ncn2[C@H]2C[C@H](OP(=O)(O)O)[C@@H](COP(=O)(O)O)O2)c1N	100%	–	4.26	–	inactive	–
CC(C)(COP(=O)(O)OP(=O)(O)OC[C@H]1O[C@@H](n2cnc3c(N)ncnc32)[C@H](OP(=O)(O)O)[C@@H]1O)C(O)C(=O)NCCC(=O)NCCS (stereo not given in full)	72%	43%	4.14	< 4.00	–	–
CCNc1ncnc2c1ncn2[C@H]1C[C@H](OP(=O)(O)O)[C@@H](COP(=O)(O)O)O1	100%	–	5.97	–	inactive	–
CCCNc1ncnc2c1ncn2[C@H]1C[C@H](OP(=O)(O)O)[C@@H](COP(=O)(O)O)O1	–	–	–	–	inactive	Max inhibition [8]: Partial antagonist
O=C(Nc1ncnc2c1ncn2[C@H]1C[C@H](OP(=O)(O)O)[C@@H](COP(=O)(O)O)O1)c1ccccc1	–	–	–	–	inactive	Max inhibition [9]: inactive
Nc1ncnc2c1ncn2[C@H]1C[C@H](OP(O)(O)=S)[C@@H](COP(O)(O)=S)O1	91%	9%	4.06	–	–	–
Nc1ncnc2c1nc(Br)n2[C@H]1C[C@H](OP(=O)(O)O)[C@@H](COP(=O)(O)O)O1	100%	–	4.44	–	inactive	–

Reference: ChEMBL document CHEMBL1131110, “Deoxyadenosine bisphosphate derivatives as potent antagonists at P2Y1 receptors” (J Med Chem, 1998)
